Reference: ChEMBL document CHEMBL4002555, “Bioactive Pentacyclic Triterpenoids from the Leaves of Cleistocalyx operculatus” (J Nat Prod, 2016)

Experiments:
[1] = tested on: HepG2; assay: Cytotoxicity against human HepG2 cells after 72 hrs by MTT assay; assay type: functional, cell-based; conditions: HepG2, 72 h
Summary of the method: (§1)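 MTT growth-inhibition assay in human HepG2 hepatocellular, NCI-N87 gastric and MCF-7 breast carcinoma lines, with a doxorubicin positive control. IC50 values are means ± SD from three individual experiments; >10.0 μM was taken as noncytotoxic.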

[2] = tested on: NCI-N87; assay: Cytotoxicity against human NCI-N87 cells after 72 hrs by MTT assay; assay type: functional, cell-based; conditions: NCI-N87, 72 h; summary of the method: as §1
[3] = tested on: MCF7; assay: Cytotoxicity against human MCF7 cells after 72 hrs by MTT assay; assay type: functional, cell-based; conditions: MCF7, 72 h; summary of the method: as §1
[4] = tested on: RAW264.7; assay: Anti-inflammatory activity in mouse RAW264.7 cells assessed as inhibition of LPS-induced IL-6 production at 2 uM pretreated for 1 hr followed by LPS stimulation measured after 24 hrs by ELISA relative to control; assay type: functional
Summary of the method: (§2)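 LPS-stimulated RAW 264.7 macrophages, with IL-6 and TNF-α production read separately. Test concentrations were 0.4, 2, 10 and 50 μM, and dexamethasone was the reference drug. Results are given as percent inhibition of cytokine production.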

[5] = tested on: RAW264.7; assay: Anti-inflammatory activity in mouse RAW264.7 cells assessed as inhibition of LPS-induced IL-6 production at 0.4 uM pretreated for 1 hr followed by LPS stimulation measured after 24 hrs by ELISA relative to control; assay type: functional; summary of the method: as §2
[6] = tested on: RAW264.7; assay: Anti-inflammatory activity in mouse RAW264.7 cells assessed as inhibition of LPS-induced TNF-alpha production at 2 uM pretreated for 1 hr followed by LPS stimulation measured after 24 hrs by ELISA relative to control; assay type: functional; summary of the method: as §2
[7] = tested on: RAW264.7; assay: Anti-inflammatory activity in mouse RAW264.7 cells assessed as inhibition of LPS-induced TNF-alpha production at 0.4 uM pretreated for 1 hr followed by LPS stimulation measured after 24 hrs by ELISA relative to control; assay type: functional; summary of the method: as §2
[8] = Cytotoxicity against mouse RAW264.7 cells assessed as growth inhibition at 2 uM after 72 hrs by MTT assay relative to control; assay type: cell-based; conditions: read-out: GI
[9] = Cytotoxicity against mouse RAW264.7 cells assessed as growth inhibition at 50 uM after 72 hrs by MTT assay relative to control; assay type: cell-based; conditions: read-out: GI
[10] = tested on: RAW264.7; assay: Anti-inflammatory activity in mouse RAW264.7 cells assessed as inhibition of LPS-induced IL-6 production at 50 uM pretreated for 1 hr followed by LPS stimulation measured after 24 hrs by ELISA relative to control; assay type: functional; summary of the method: as §2
[11] = tested on: RAW264.7; assay: Anti-inflammatory activity in mouse RAW264.7 cells assessed as inhibition of LPS-induced IL-6 production at 10 uM pretreated for 1 hr followed by LPS stimulation measured after 24 hrs by ELISA relative to control; assay type: functional; summary of the method: as §2
[12] = tested on: RAW264.7; assay: Anti-inflammatory activity in mouse RAW264.7 cells assessed as inhibition of LPS-induced TNF-alpha production at 50 uM pretreated for 1 hr followed by LPS stimulation measured after 24 hrs by ELISA relative to control; assay type: functional; summary of the method: as §2
[13] = tested on: RAW264.7; assay: Anti-inflammatory activity in mouse RAW264.7 cells assessed as inhibition of LPS-induced TNF-alpha production at 10 uM pretreated for 1 hr followed by LPS stimulation measured after 24 hrs by ELISA relative to control; assay type: functional; summary of the method: as §2

COC(=O)[C@]12CC=C(C)[C@@H](C)[C@@H]1[C@H]1CC[C@@H]3[C@@]4(C)CC[C@H](O)C(C)(C)[C@@H]4CC[C@@]3(C)[C@]1(C(=O)O)CC2
IC50 [1]: 3.2 µM
IC50 [2]: 6.5 µM
IC50 [3]: 4.9 µM
inhibition at 2 µM [4]: 51%
inhibition at 0.4 µM [5]: 38.4%
inhibition at 2 µM [6]: 42.9%
inhibition at 0.4 µM [7]: 39.1%
inhibition at 72 h, 2 µM [8]: < 5%

CC1(C)CC[C@@]23CC[C@]4(C)[C@@](OC2=O)([C@@H]3C1)[C@H]1O[C@H]1[C@@H]1[C@@]2(C)C[C@@H](O)[C@H](O)[C@@](C)(CO)[C@@H]2CC[C@]14C
IC50 [1]: > 10 µM
IC50 [2]: > 10 µM
IC50 [3]: > 10 µM
inhibition at 72 h, 50 µM [9]: < 5%
inhibition at 50 µM [10]: < 50%
inhibition at 10 µM [11]: < 50%
inhibition at 2 µM [4]: < 50%
inhibition at 0.4 µM [5]: < 50%
inhibition at 50 µM [12]: < 50%
inhibition at 10 µM [13]: < 50%
inhibition at 2 µM [6]: < 50%
inhibition at 0.4 µM [7]: < 50%

CC1(C)CC[C@]2(C(=O)O)CC[C@]3(C)C(=CC(=O)[C@@H]4[C@@]5(C)C[C@@H](O)[C@H](O)[C@@](C)(CO)[C@@H]5CC[C@]43C)[C@@H]2C1
IC50 [1]: > 10 µM
IC50 [2]: > 10 µM
IC50 [3]: > 10 µM
inhibition at 72 h, 50 µM [9]: < 5%
inhibition at 50 µM [10]: 63%
inhibition at 10 µM [11]: 35.2%
inhibition at 2 µM [4]: 33.8%
inhibition at 50 µM [12]: 18.8%
inhibition at 10 µM [13]: < 10%
inhibition at 2 µM [6]: < 10%

C=C1CC[C@]2(C(=O)O)CC[C@]3(C)C(=C[C@@H](OC)[C@@H]4[C@@]5(C)C[C@@H](O)[C@H](O)[C@@](C)(CO)[C@@H]5CC[C@]43C)[C@@H]2[C@H]1C
IC50 [1]: > 10 µM
IC50 [2]: > 10 µM
IC50 [3]: > 10 µM
inhibition at 72 h, 50 µM [9]: < 5%
inhibition at 50 µM [10]: < 50%
inhibition at 10 µM [11]: < 50%
inhibition at 2 µM [4]: < 50%
inhibition at 0.4 µM [5]: < 50%
inhibition at 50 µM [12]: < 50%
inhibition at 10 µM [13]: < 50%
inhibition at 2 µM [6]: < 50%
inhibition at 0.4 µM [7]: < 50%

CO[C@@H]1C=C2[C@@H]3CC(C)(C)CC[C@]3(C(=O)O)CC[C@@]2(C)[C@]2(C)CC[C@@H]3[C@](C)(C[C@@H](O)[C@H](O)[C@@]3(C)CO)[C@@H]12
IC50 [1]: > 10 µM
IC50 [2]: > 10 µM
IC50 [3]: > 10 µM
inhibition at 72 h, 50 µM [9]: < 5%
inhibition at 50 µM [10]: 68.8%
inhibition at 10 µM [11]: 64.8%
inhibition at 2 µM [4]: 42.3%
inhibition at 50 µM [12]: 52.8%
inhibition at 10 µM [13]: 54.1%
inhibition at 2 µM [6]: 22%

C=C1CC[C@]2(C(=O)O)CC[C@]3(C)C(=CC(=O)[C@@H]4[C@@]5(C)C[C@@H](O)[C@H](O)[C@@](C)(CO)[C@@H]5CC[C@]43C)[C@@H]2[C@H]1C
IC50 [1]: > 10 µM
IC50 [2]: > 10 µM
IC50 [3]: > 10 µM
inhibition at 72 h, 50 µM [9]: < 5%
inhibition at 50 µM [10]: < 50%
inhibition at 10 µM [11]: < 50%
inhibition at 2 µM [4]: < 50%
inhibition at 0.4 µM [5]: < 50%
inhibition at 50 µM [12]: < 50%
inhibition at 10 µM [13]: < 50%
inhibition at 2 µM [6]: < 50%
inhibition at 0.4 µM [7]: < 50%
